Tests used:
Assay type in all cases: functional
Rattus norvegicus [1] = assay: Ability to lower the serum prolactin levels in comparison with that of pergolide was determined for the control rats at ip dose of 0.01 mg/kg; details: route intraperitoneal
In short: (§1)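 Reserpinized male rats, test compound ip. Serum prolactin (ng/mL) was measured in control and treated groups, and the treated value was expressed as percent change from control. Means ± standard error for 10 rats, with significance versus control prolactin given as p.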

Rattus norvegicus [2] = assay: Ability to lower the serum prolactin levels in comparison with that of pergolide was determined for the control rats at ip dose of 0.05 mg/kg; details: route intraperitoneal; in short: as §1
Rattus norvegicus [3] = assay: Ability to induce contralateral rotational behavior in unilateral 6-hydroxydopamine nigrostriatal-lesioned rats and percent of rats turning was determined at intraperitoneal dosage of 1.0 mg/kg
In short: (§2)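 Rats given unilateral 6-hydroxydopamine nigrostriatal lesions, then test compound ip. Contralateral rotation was scored as percent of rats turning and as turns in the first 15 min after turning began. Groups of 6–10 rats.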

Rattus norvegicus [4] = assay: Ability to lower the serum prolactin levels in comparison with that of pergolide was determined for the control rats at ip dose of 0.1 mg/kg; details: route intraperitoneal; in short: as §1
Rattus norvegicus [5] = assay: Ability to lower the serum prolactin levels in comparison with that of pergolide was determined for the control rats at ip dose of 0.5 mg/kg; details: route intraperitoneal; in short: as §1
Rattus norvegicus [6] = assay: Ability to lower the serum prolactin levels in comparison with that of pergolide was determined for the drug-treated rats at ip dose of 0.01 mg/kg; details: route intraperitoneal; in short: as §1
Rattus norvegicus [7] = assay: Ability to lower the serum prolactin levels in comparison with that of pergolide was determined for the drug-treated rats at ip dose of 0.05 mg/kg; details: route intraperitoneal; in short: as §1
Rattus norvegicus [8] = assay: Ability to lower the serum prolactin levels in comparison with that of pergolide was determined for the drug-treated rats at ip dose of 0.1 mg/kg; details: route intraperitoneal; in short: as §1
Rattus norvegicus [9] = assay: Ability to lower the serum prolactin levels in comparison with that of pergolide was determined for the drug-treated rats at ip dose of 0.5 mg/kg; details: route intraperitoneal; in short: as §1
Rattus norvegicus [10] = assay: Ability to induce contralateral rotational behavior in unilateral 6-hydroxydopamine nigrostriatal-lesioned rats and percent of rats turning was determined at intraperitoneal dosage of 0.1 mg/kg; in short: as §2
Rattus norvegicus [11] = assay: Ability to lower the serum prolactin levels in comparison with that of pergolide expressed as percent inhibition change at ip dose of 0.01 mg/kg; details: route intraperitoneal; in short: as §1
Rattus norvegicus [12] = assay: Ability to lower the serum prolactin levels in comparison with that of pergolide expressed as percent inhibition change at ip dose of 0.05 mg/kg; details: route intraperitoneal; in short: as §1
Rattus norvegicus [13] = assay: Ability to lower the serum prolactin levels in comparison with that of pergolide expressed as percent inhibition change at ip dose of 0.1 mg/kg; details: route intraperitoneal; in short: as §1
Rattus norvegicus [14] = assay: Ability to lower the serum prolactin levels in comparison with that of pergolide expressed as percent inhibition change at ip dose of 0.5 mg/kg; details: route intraperitoneal; in short: as §1
Rattus norvegicus [15] = assay: Ability to induce contralateral rotational behavior in unilateral 6-hydroxydopamine nigrostriatal-lesioned rats and no. of turns was determined after 15 minutes of start at intraperitoneal dosage of 0.1 mg/kg; in short: as §2
Rattus norvegicus [16] = assay: Ability to induce contralateral rotational behavior in unilateral 6-hydroxydopamine nigrostriatal-lesioned rats and no. of turns was determined after 15 minutes of start at intraperitoneal dosage of 1.0 mg/kg; in short: as §2
Rattus norvegicus [17] = assay: Ability to lower the serum prolactin levels in comparison with that of pergolide was determined for the control rats at ip dose of 0.005 mg/kg; details: route intraperitoneal; in short: as §1
Rattus norvegicus [18] = assay: Ability to lower the serum prolactin levels in comparison with that of pergolide was determined for the drug-treated rats at ip dose of 0.005 mg/kg; details: route intraperitoneal; in short: as §1
Rattus norvegicus [19] = assay: Ability to lower the serum prolactin levels in comparison with that of pergolide expressed as percent inhibition change at ip dose of 0.005 mg/kg; details: route intraperitoneal; in short: as §1
Rattus norvegicus [20] = assay: Ability to lower the serum prolactin levels in comparison with that of pergolide was determined for the drug-treated rats at ip dose of 5.0 mg/kg; details: route intraperitoneal; in short: as §1
Rattus norvegicus [21] = assay: Ability to lower the serum prolactin levels in comparison with that of pergolide expressed as percent inhibition change at ip dose of 5.0 mg/kg; details: route intraperitoneal; in short: as §1

Compound	Prolactin control (Rattus norvegicus [1])	Prolactin control (Rattus norvegicus [2])	Rats turning (Rattus norvegicus [3])	Prolactin treatment (Rattus norvegicus [6])	Prolactin treatment (Rattus norvegicus [7])	Prolactin treatment (Rattus norvegicus [9])	Change (Rattus norvegicus [11])	Change (Rattus norvegicus [12])	Change (Rattus norvegicus [14])	Turns (Rattus norvegicus [15])	Turns (Rattus norvegicus [16])	Prolactin control (Rattus norvegicus [17])	Prolactin treatment (Rattus norvegicus [18])	Change (Rattus norvegicus [19])	Of rats turning (Rattus norvegicus [3])	Of rats turning (Rattus norvegicus [10])	other results
CCCN1CCO[C@@H]2Cc3n[nH]cc3C[C@H]21	58 ng/mL	45.5 ng/mL	100%	62 ng/mL	27 ng/mL	3.6 ng/mL	7%	-41%	-92%	35	52						Prolactin control (Rattus norvegicus [4]): 46.8 ng/mL; Prolactin control (Rattus norvegicus [5]): 46.8 ng/mL; Prolactin treatment (Rattus norvegicus [8]): 30.2 ng/mL; Rats turning (Rattus norvegicus [10]): 60%; Change (Rattus norvegicus [13]): -35%
CCCN1CCO[C@@H]2Cc3nc(N)ncc3C[C@H]21	52 ng/mL	45.4 ng/mL	80%	33.7 ng/mL	13.8 ng/mL		-31%	-70%			33	40.6 ng/mL	41.2 ng/mL	1%			
CCCN1CCO[C@@H]2Cc3nc(N)sc3C[C@H]21	40.6 ng/mL	41.5 ng/mL	80%	48.9 ng/mL	20.2 ng/mL		-20%	-51%			95						
CCCN1C[C@H](CSC)C[C@@H]2c3cccc4[nH]cc(c34)C[C@H]21 [PERGOLIDE]		30.4 ng/mL			1.6 ng/mL			-95%		81	93	37.7 ng/mL	3.5 ng/mL	-91%	100%	83%	
CCCN1CCC[C@@H]2Cc3n[nH]cc3C[C@H]21 [QUINPIROLE]					12.3 ng/mL	7.7 ng/mL		-61%	-76%						100%	75%	Prolactin treatment (Rattus norvegicus [20]): 2.7 ng/mL; Change (Rattus norvegicus [21]): -91%; Turns/1st (Rattus norvegicus [15]): 67; Turns/1st (Rattus norvegicus [16]): 85

Source: ChEMBL document CHEMBL1123704, “Synthesis of D-oxa tricyclic partial ergolines as dopamine agonists” (1987)
